Experimental data from ChEMBL document CHEMBL1806370, “Development of novel naphthalimide derivatives and their evaluation as potential melanoma therapeutics” (Eur J Med Chem, 2011).

Tests used:
UACC-903 [1] = test: Cytotoxicity against human UACC-903 cells assessed as decrease in cell viability after 24 hrs by MTS assay; format: functional, cell-based
Summary of the method: (§1)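 Cells in DMEM with 10% FBS at 37 °C and 5% CO2 were plated at 5×10^3 per well and grown 24 h. They were then exposed 24 or 72 h to 0.5, 1, 5, 10, 25 and 50 µM, with final DMSO 0.5% and DMSO controls. MTS/PMS was added for 4 h at 37 °C. A492 was read with the medium blank subtracted and expressed as % of control. IC50 was taken from three independent experiments (mean ± S.E.).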

A375-S2 [2] = test: Cytotoxicity against human A375-S2 cells assessed as decrease in cell viability after 24 hrs by MTS assay; format: functional, cell-based; summary of the method: as §1
1205Lu [3] = test: Cytotoxicity against human 1205 Lu cells assessed as decrease in cell viability after 24 hrs by MTS assay; format: functional, cell-based; summary of the method: as §1
UACC-903 [4] = test: Cytotoxicity against human UACC-903 cells assessed as decrease in cell viability after 72 hrs by MTS assay; format: functional, cell-based; summary of the method: as §1
A375-S2 [5] = test: Cytotoxicity against human A375-S2 cells assessed as decrease in cell viability after 72 hrs by MTS assay; format: functional, cell-based; summary of the method: as §1
1205Lu [6] = test: Cytotoxicity against human 1205 Lu cells assessed as decrease in cell viability after 72 hrs by MTS assay; format: functional, cell-based; summary of the method: as §1
UACC-903 [7] = test: Cytotoxicity against human UACC-903 cells after 24 hrs by MTS assay; format: functional, cell-based; details: UACC-903, 24 h; summary of the method: as §1
[8] = Cytotoxicity against human A375-S2 cells after 24 hrs by MTS assay; format: functional, cell-based; details: A375-S2, 24 h; summary of the method: as §1
[9] = Cytotoxicity against human SK-MEL-37 cells after 24 hrs by MTS assay; format: functional, cell-based; summary of the method: as §1
[10] = Cytotoxicity against human 1205 Lu cells after 24 hrs by MTS assay; format: functional, cell-based; summary of the method: as §1
UACC-903 [11] = test: Cytotoxicity against human UACC-903 cells after 72 hrs by MTS assay; format: functional, cell-based; details: UACC-903, 72 h; summary of the method: as §1
[12] = Cytotoxicity against human A375-S2 cells after 72 hrs by MTS assay; format: functional, cell-based; details: A375-S2, 72 h; summary of the method: as §1
[13] = Cytotoxicity against human SK-MEL-37 cells after 72 hrs by MTS assay; format: functional, cell-based; summary of the method: as §1
[14] = Cytotoxicity against human 1205 Lu cells after 72 hrs by MTS assay; format: functional, cell-based; summary of the method: as §1
UACC-903 [15] = test: Induction of apoptosis in human UACC-903 cells assessed as early apoptotic cells at 1 uM after 24 hrs using annexin-V-PE/7-AAD double staining by flow cytometry; format: functional
Summary of the method: (§2)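 UACC 903 cells were exposed 24 h at 37 °C to 1, 5 or 25 µM, with DMSO as control. Cells were harvested, washed twice in cold PBS and resuspended at 1×10^6 cells/mL in binding buffer. They were stained with 7-AAD plus PE Annexin V for 20 min at room temperature in the dark and run by flow cytometry within 1 h. Gating: double-negative live, 7-AAD+ dead, Annexin V+/7-AAD− early apoptotic. Three separate experiments.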

UACC-903 [16] = test: Induction of apoptosis in human UACC-903 cells assessed as late apoptotic cells at 1 uM after 24 hrs using annexin-V-PE/7-AAD double staining by flow cytometry; format: functional; summary of the method: as §2
UACC-903 [17] = test: Induction of apoptosis in human UACC-903 cells assessed as non-viable cells at 1 uM after 24 hrs using annexin-V-PE/7-AAD double staining by flow cytometry; format: functional; summary of the method: as §2
UACC-903 [18] = test: Induction of apoptosis in human UACC-903 cells assessed as viable cells at 1 uM after 24 hrs using annexin-V-PE/7-AAD double staining by flow cytometry; format: functional; details: UACC-903, 24 h, read-out: Activity; summary of the method: as §2
UACC-903 [19] = test: Induction of apoptosis in human UACC-903 cells assessed as early apoptotic cells at 5 uM after 24 hrs using annexin-V-PE/7-AAD double staining by flow cytometry; format: functional; summary of the method: as §2
UACC-903 [20] = test: Induction of apoptosis in human UACC-903 cells assessed as late apoptotic cells at 5 uM after 24 hrs using annexin-V-PE/7-AAD double staining by flow cytometry; format: functional; summary of the method: as §2
UACC-903 [21] = test: Induction of apoptosis in human UACC-903 cells assessed as non-viable cells at 5 uM after 24 hrs using annexin-V-PE/7-AAD double staining by flow cytometry; format: functional; summary of the method: as §2
UACC-903 [22] = test: Induction of apoptosis in human UACC-903 cells assessed as viable cells at 5 uM after 24 hrs using annexin-V-PE/7-AAD double staining by flow cytometry; format: functional; details: UACC-903, 24 h, read-out: Activity; summary of the method: as §2
UACC-903 [23] = test: Induction of apoptosis in human UACC-903 cells assessed as early apoptotic cells at 25 uM after 24 hrs using annexin-V-PE/7-AAD double staining by flow cytometry; format: functional; summary of the method: as §2
UACC-903 [24] = test: Induction of apoptosis in human UACC-903 cells assessed as late apoptotic cells at 25 uM after 24 hrs using annexin-V-PE/7-AAD double staining by flow cytometry; format: functional; summary of the method: as §2
UACC-903 [25] = test: Induction of apoptosis in human UACC-903 cells assessed as non-viable cells at 25 uM after 24 hrs using annexin-V-PE/7-AAD double staining by flow cytometry; format: functional; summary of the method: as §2
UACC-903 [26] = test: Induction of apoptosis in human UACC-903 cells assessed as viable cells at 25 uM after 24 hrs using annexin-V-PE/7-AAD double staining by flow cytometry; format: functional; details: UACC-903, 24 h, read-out: Activity; summary of the method: as §2
UACC-903 [27] = test: Induction of apoptosis in human UACC-903 cells assessed as increase in apoptotic cells after 24 hrs using annexin-V-PE/7-AAD double staining by flow cytometry; format: functional, cell-based; summary of the method: as §2
Mus musculus [28] = test: Systemic toxicity in Swiss Webster mouse assessed as mortality at 15 mg/kg, ip administered every day for 28 days; format: organism-based; set-up: dose 15 mg/kg, route intraperitoneal; details: in vivo, 672 h
Summary of the method: (§3)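 Swiss Webster mice, n = 4 per group, dosed i.p. once daily for 28 days at 5, 7.5, 10 or 15 mg/kg body weight. Body weight recorded twice per week; deaths noted over the dosing period.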

Mus musculus [29] = test: Systemic toxicity in Swiss Webster mouse assessed as weight loss at 10 mg/kg, ip administered every day for 28 days; format: organism-based; set-up: dose 10 mg/kg, route intraperitoneal; details: in vivo, 672 h; summary of the method: as §3
Mus musculus [30] = test: Systemic toxicity in Swiss Webster mouse assessed as mortality at 10 mg/kg, ip administered every day for 28 days; format: organism-based; set-up: dose 10 mg/kg, route intraperitoneal; details: in vivo, 672 h; summary of the method: as §3
UACC-903 [31] = test: Antitumor activity against human UACC-903 cells xenografted in athymic Harlan Sprague-Dawley nude mouse assessed as reduction in tumor growth at 8.5 to 10 mg/kg, ip administered daily for 24 days measured after 21 days; format: functional; details: dose mg/kg 8.5-10; route intraperitoneal
Summary of the method: (§4)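 Female athymic nude mice, 4–6 weeks old, received 5×10^6 UACC 903 cells s.c. in DMEM/10% FBS above both rib cages. After six days they were randomized at 5 mice/group, 2 tumors/mouse. Dosing was i.p. Mon/Wed/Fri, with one arm dosed daily; controls got DMSO vehicle. Tumor dimensions (calipers, mm³) and body weight were recorded three times weekly.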

UACC-903 [32] = test: Antitumor activity against human UACC-903 cells xenografted in athymic Harlan Sprague-Dawley nude mouse assessed as reduction in tumor growth at 8.5 to 10 mg/kg, ip administered thrice per week for 24 days measured after 21 days; format: functional; details: dose mg/kg 8.5-10; route intraperitoneal; summary of the method: as §4
Mus musculus [33] = test: Systemic toxicity in athymic Harlan Sprague-Dawley nude mouse xenografted with human UACC-903 cells assessed as reduction in body weight at 8.5 to 10 mg/kg, ip administered thrice a week for 24 days; format: organism-based; set-up: dose 8.5-10 mg/kg, route intraperitoneal; details: in vivo, 576 h; summary of the method: as §4
SK-MEL-37 (Homo sapiens) [34] = test: Cytotoxicity against human SK-MEL-37 cells assessed as decrease in cell viability after 24 hrs by MTS assay
SK-MEL-37 (Homo sapiens) [35] = test: Cytotoxicity against human SK-MEL-37 cells assessed as decrease in cell viability after 72 hrs by MTS assay

With O=C1c2cccc3cccc(c23)C(=O)N1CCN=C=S the Activity (UACC-903 [1]) was “Dose-dependent effect”, the Activity (A375-S2 [2]) was “Dose-dependent effect” and the Activity (1205Lu [3]) was “Dose-dependent effect”. For the same molecule, the Activity (UACC-903 [4]) was “Dose-dependent effect”, the Activity (A375-S2 [5]) was “Dose-dependent effect” and the Activity (1205Lu [6]) was “Dose-dependent effect”. It also gave an IC50 (UACC-903 [7]) of 11.3 µM, an IC50 [8] of 7.93 µM and an IC50 [9] of 5.93 µM. The IC50 [10] was 9.41 µM, the IC50 (UACC-903 [11]) was 8.04 µM and the IC50 [12] was 5.05 µM. For the same molecule, the IC50 [13] was 2.2 µM, the IC50 [14] was 6.04 µM and the Activity (UACC-903 [15]) was 12.4%. It also gave an Activity (UACC-903 [16]) of 4.96%, an Activity (UACC-903 [17]) of 6.41% and a viability at 1 µM (UACC-903 [18]) of 76.3%. The Activity (UACC-903 [19]) was 19.4%, the Activity (UACC-903 [20]) was 7.96% and the Activity (UACC-903 [21]) was 3.41%. The viability at 5 µM (UACC-903 [22]) was 69.3%, the Activity (UACC-903 [23]) was 22.1% and the Activity (UACC-903 [24]) was 7.98%. The Activity (UACC-903 [25]) was 5.59%, the viability at 25 µM (UACC-903 [26]) was 64.3% and the Activity (UACC-903 [27]) was “Dose-dependent effect”. The Activity (Mus musculus [28]) was “Toxic”, the Activity (Mus musculus [29]) was “Non-toxic” and the Activity (Mus musculus [30]) was “Non-toxic”. For the same molecule, the “growth inhibition (GI)” value (UACC-903 [31]) was 50%, the “growth inhibition (GI)” value (UACC-903 [32]) was 30% and the Activity (Mus musculus [33]) was “Non-toxic”. For the same molecule, the Activity (SK-MEL-37 (Homo sapiens) [34]) was “Dose-dependent effect” and the Activity (SK-MEL-37 (Homo sapiens) [35]) was “Dose-dependent effect”.
